Assay results reported in ChEMBL document CHEMBL5614410, “Design, Synthesis, and Evaluation of p53Y220C Acetylation Targeting Chimeras (AceTACs)” (J Med Chem, 2024).
Activity calls are given as the source filed them. No cut-off for these calls is given here.

Legend:
[1] = test system: CREB-binding protein/Histone acetyltransferase p300/Cellular tumor antigen p53 (Homo sapiens), P04637+Q09472+Q92793 [Y220C]; test: AceTAC activity at FLAG-tagged p53Y220C mutant (unknown origin) expressed in human NCI-H1299 cells expressing p300/CBP assessed as increase in p53 acetylation at lysine 382 residue at 10 uM incubated for 24 hrs by western blot analysis relative to control; assay type: cell-based
Method in brief: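 NCI-H1299 (p53Y220C) cells were treated at 0.1–10 μM (0.1, 0.3, 1, 3 or 10 μM) for 24 h. Lysates were Western blotted for p53 and p53K382ac, with vinculin as loading control. p53K382ac was normalised to total p53Y220C and quantified from two or three independent experiments.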

[2] = test system: CREB-binding protein/Histone acetyltransferase p300/Cellular tumor antigen p53 (Homo sapiens), P04637+Q09472+Q92793 [Y220C]; test: Induction of interaction between FLAG-tagged p53Y220C mutant (unknown origin) and p300/CBP expressed in human NCI-H1299 cells assessed as ternary complex formation at 10 uM incubated for 24 hrs by co-immunoprecipitation analysis; assay type: cell-based
Method in brief: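 NCI-H1299 p53-null and p53Y220C cells were treated with DMSO or compound at 10 μM for 24 h. p53-FLAG pull-down was followed by Western blotting for associated p300. Representative of two independent experiments.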

[3] = test system: CREB-binding protein/Histone acetyltransferase p300/Cellular tumor antigen p53 (Homo sapiens), P04637+Q09472+Q92793 [Y220C]; test: AceTAC activity at FLAG-tagged p53Y220C mutant (unknown origin) expressed in human NCI-H1299 cells expressing p300/CBP and transfected with p300 siRNA assessed as increase in p53 acetylation at lysine 382 residue at 1 to 10 uM incubated for 24 hrs by western blot analysis; assay type: cell-based; details: dose 1-10 µM
Method in brief: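 NCI-H1299 cells stably expressing p53Y220C were given control or p300 siRNA, then treated at 0, 1 or 10 μM for 24 h. Lysates were Western blotted for p53 and p53K382ac. The acetylation level was normalised to vinculin and quantified from two independent experiments.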

[4] = test system: CREB-binding protein/Histone acetyltransferase p300/Cellular tumor antigen p53 (Homo sapiens), P04637+Q09472+Q92793 [Y220C]; test: (§1) Induction of interaction between FLAG-tagged p53Y220C mutant (unknown origin) and p300/CBP expressed in human NCI-H1299 cells at 10 uM pretreated for 2 hrs with p53Y220C mutant binder, PK9328 followed by incubation with compound for 18 hrs by co-immunoprecipitation analysis; assay type: cell-based
Method in brief: (§2)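 NCI-H1299 (p53Y220C) cells were pretreated for 2 h with a 10 μM p53Y220C binder or a 10 μM p300 binder, then given compound at 3 μM for 18 h. p53-FLAG pull-down was followed by Western blot analysis.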

[5] = test system: CREB-binding protein/Histone acetyltransferase p300/Cellular tumor antigen p53 (Homo sapiens), P04637+Q09472+Q92793 [Y220C]; test: as §1, with “with p300/CBP bromodomain” for “with p53Y220C mutant”, “binder, 4-(2-(5-(3,5-dimethylisoxazol-4-yl)-2-(3-fluoro-4-methoxyphenethyl)-1H-benzo[d]imidazol-1-yl)ethyl)morpholine” for “binder, PK9328”; assay type: cell-based; method in brief: as §2
[6] = test system: CREB-binding protein/Histone acetyltransferase p300/Cellular tumor antigen p53 (Homo sapiens), P04637+Q09472+Q92793 [Y220C]; test: (§3) AceTAC activity at FLAG-tagged p53Y220C mutant (unknown origin) expressed in human NCI-H1299 cells expressing p300/CBP assessed as increase in p53 acetylation at lysine 382 residue at 10 uM pretreated for 2 hrs with p53Y220C mutant binder, PK9328 followed by incubation with compound for 18 hrs by western blot analysis; assay type: cell-based
[7] = test system: CREB-binding protein/Histone acetyltransferase p300/Cellular tumor antigen p53 (Homo sapiens), P04637+Q09472+Q92793 [Y220C]; test: as §3, with “with p300/CBP bromodomain” for “with p53Y220C mutant”, “binder, 4-(2-(5-(3,5-dimethylisoxazol-4-yl)-2-(3-fluoro-4-methoxyphenethyl)-1H-benzo[d]imidazol-1-yl)ethyl)morpholine” for “binder, PK9328”; assay type: cell-based
NCI-H1299 = test: Antiproliferative activity against p53-null human NCI-H1299 cells assessed as reduction in cell viability at 0.47 to 15 uM incubated for 3 days by WST-8 assay; assay type: functional, cell-based; details: dose 0.47-15 µM, time 3.0 day
Method in brief: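 p53-null NCI-H1299 cells were exposed to compound across the concentration series for 72 h before the viability read-out. Data are mean ± SD from three independent experiments.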

[8] = test system: CREB-binding protein/Histone acetyltransferase p300/Cellular tumor antigen p53 (Homo sapiens), P04637+Q09472+Q92793 [Y220C]; test: AceTAC activity at FLAG-tagged p53Y220C mutant (unknown origin) expressed in human NCI-H1299 cells expressing p300/CBP assessed as upregulation of p21 mRNA expression at 3 uM incubated for 24 hrs by RT-qPCR analysis; assay type: cell-based
Method in brief: (§4)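 NCI-H1299 p53Y220C cells were treated with DMSO or compound at 3 μM for 24 h. mRNA of p53-target genes was measured by RT-qPCR, normalised to GAPDH and expressed relative to DMSO control. Values are mean ± SD of three independent experiments.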

[9] = test system: CREB-binding protein/Histone acetyltransferase p300/Cellular tumor antigen p53 (Homo sapiens), P04637+Q09472+Q92793 [Y220C]; test: AceTAC activity at FLAG-tagged p53Y220C mutant (unknown origin) expressed in human NCI-H1299 cells expressing p300/CBP assessed as upregulation of GADD45A mRNA expression at 3 uM incubated for 24 hrs by RT-PCR analysis; assay type: cell-based; method in brief: as §4
[10] = test system: CREB-binding protein/Histone acetyltransferase p300/Cellular tumor antigen p53 (Homo sapiens), P04637+Q09472+Q92793 [Y220C]; test: AceTAC activity at FLAG-tagged p53Y220C mutant (unknown origin) expressed in human NCI-H1299 cells expressing p300/CBP assessed as BAX mRNA expression at 3 uM incubated for 24 hrs by RT-PCR analysis; assay type: cell-based; method in brief: as §4
[11] = test system: CREB-binding protein/Histone acetyltransferase p300/Cellular tumor antigen p53 (Homo sapiens), P04637+Q09472+Q92793 [Y220C]; test: AceTAC activity at FLAG-tagged p53Y220C mutant (unknown origin) expressed in human NCI-H1299 cells expressing p300/CBP assessed as downregulation of SLC7A11 mRNA expression at 3 uM incubated for 24 hrs by RT-PCR analysis; assay type: cell-based; method in brief: as §4
BXPC-3 = test: Antiproliferative activity against human BXPC-3 cells harboring p53Y220C mutant assessed as inhibition of cell growth incubated for 72 hrs by WST-8 assay; assay type: functional
Method in brief: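 BxPC3 or NUGC-3 cells were treated with DMSO or compound over a concentration range for 72 h before the viability read-out. Values are mean ± SD of technical triplicates from three biological experiments.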

[12] = test system: CREB-binding protein/Histone acetyltransferase p300/Cellular tumor antigen p53 (Homo sapiens), P04637+Q09472+Q92793 [Y220C]; test: AceTAC activity at p53Y220C mutant in human BXPC-3 cells expressing p300/CBP assessed as increase in p53 acetylation at lysine 382 residue incubated for 24 hrs by western blot analysis; assay type: cell-based; details: dose 1-10 µM
Method in brief: (§5)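 BxPC3 or NUGC-3 cells, which express p53Y220C endogenously, were treated with DMSO or compound at 1, 3 or 10 μM for 24 h. Lysates were Western blotted for p53 and p53K382ac, with vinculin as loading control. Representative of two independent experiments.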

[13] = test system: CREB-binding protein/Histone acetyltransferase p300/Cellular tumor antigen p53 (Homo sapiens), P04637+Q09472+Q92793 [Y220C]; test: AceTAC activity at p53Y220C mutant in human NUGC-3 cells expressing p300/CBP assessed as increase in p53 acetylation at lysine 382 residue incubated for 24 hrs by western blot analysis; assay type: cell-based; details: dose 1-10 µM; method in brief: as §5
U2OS = test: Cytotoxicity against human U2OS cells harboring wild type p53 assessed as inhibition of cell growth incubated for 72 hrs by WST-8 assay; assay type: toxicity, cell-based
Method in brief: (§6)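 U2OS (WT p53) or normal prostate PNT2 cells were treated for 72 h at the indicated concentrations. Viability is mean ± SD of technical triplicates from two biological experiments.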

[14] = Cytotoxicity against human U2OS cells harboring wild type p53 assessed as inhibition of cell growth at 10 uM incubated for 72 hrs by WST-8 assay; assay type: toxicity, cell-based; method in brief: as §6
[15] = Cytotoxicity against human PNT2 cells assessed as inhibition of cell growth at 10 uM incubated for 72 hrs by WST-8 assay; assay type: toxicity, cell-based; method in brief: as §6
[16] = Plasma concentration in Swiss albino mouse at 50 mg/kg, ip measured after 8 hrs by LC-MS/MS analysis; assay type: ADME, organism-based
Method in brief: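 Swiss albino mice received a single 50 mg/kg intraperitoneal injection. Plasma levels were followed over 8 h. Each point is the mean ± SEM of three mice.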

SMILES: CCn1c2ccc(CNCCOCCOCCOCCC(=O)NCCOc3ccc(CCc4nc5cc(-c6c(C)noc6C)ccc5n4CCN4CCOCC4)cc3F)cc2c2ccc(-c3cc(C)cs3)cc21
- Activity [1]: 235%
- Activity [2]: Active
- Activity [3]: inactive
- Activity [4]: inactive
- Activity [5]: inactive
- Activity [6]: inactive
- Activity [7]: inactive
- Activity (NCI-H1299): inactive
- Activity [8]: Active
- Activity [9]: Active
- Activity [10]: inactive
- Activity [11]: Active
- GI50 (BXPC-3): 2160 nM
- Activity [12]: Dose-Dependent Effect
- Activity [13]: Dose-Dependent Effect
- GI50 (U2OS): > 10 µM
- inhibition at 72 h, 10 µM [14]: 30%
- inhibition at 72 h, 10 µM [15]: ~30%
- concentration at 8 h [16]: > 400 nM
